# Only some compounds are listed: those with a hit (about 3.4% of all), similar ones and a draw of the others.
# CHT inh – human CHT choline transport inhibition. AID 488975. CHT-expressing cells, membrane potential dye, choline response; hits give low values. 310,000 tested, 0.86% active. Q9GZV3. B-score at 10 µM;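 active = B-score over 3 SD under the library average, and starting fluorescence ratio not unusually high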;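 also: choline stimulus applied at its EC90 after an EC20 pre-addition; B-score computed on integrated fluorescence ratio after choline addition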
# Target sequence (Q9GZV3 whole entry, looked up): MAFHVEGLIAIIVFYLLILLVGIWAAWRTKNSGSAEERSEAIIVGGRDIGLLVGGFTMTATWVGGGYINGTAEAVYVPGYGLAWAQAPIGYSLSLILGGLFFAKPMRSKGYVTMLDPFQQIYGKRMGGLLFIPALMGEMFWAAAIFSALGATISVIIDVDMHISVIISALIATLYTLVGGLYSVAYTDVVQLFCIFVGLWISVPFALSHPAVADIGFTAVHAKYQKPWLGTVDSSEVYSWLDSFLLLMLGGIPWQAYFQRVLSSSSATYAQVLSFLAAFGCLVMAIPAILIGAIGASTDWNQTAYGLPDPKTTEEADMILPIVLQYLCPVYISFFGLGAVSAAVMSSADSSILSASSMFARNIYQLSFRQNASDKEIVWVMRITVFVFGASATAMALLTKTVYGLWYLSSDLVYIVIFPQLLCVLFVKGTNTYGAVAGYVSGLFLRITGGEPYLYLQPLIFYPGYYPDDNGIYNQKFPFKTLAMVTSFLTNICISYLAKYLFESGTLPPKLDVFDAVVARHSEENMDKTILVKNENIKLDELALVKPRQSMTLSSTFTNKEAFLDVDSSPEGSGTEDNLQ
# CHT PAM – human CHT allosteric activation; Q9GZV3; CHT-expressing cells, membrane potential dye, choline EC20; hits give high values; LV-AA mutant CHT in HEK293 cells; B-score at 10 µM; 310,000 tested, 0.49% active; AID 488977;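 active = initial fluorescence not abnormally high and integrated response B-score, plate-corrected, over 3 SD above library mean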
# VIM-2 inhibitor – inhibitors of Pseudomonas aeruginosa VIM-2 metallo-beta-lactamase | inhibition, % at 5.6 µM | purified VIM-2, nitrocefin hydrolysis, epi-absorbance fluorescence | AID 1527 | 290,000 tested, 0.89% active;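 active = inhibition above the mean of all tested compounds plus 3 SD, cutoff set per screening run, cut at about 7.5% in these data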;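 also: red hydrolysis product quenches plate fluorescence so inhibitors raise well fluorescence; 0% = enzyme with DMSO and 100% = DMSO without enzyme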
# ANO1 block – mouse TMEM16A channel inhibition, primary screen; HEK293 TMEM16A/YFP iodide influx fluorescence, ionomycin; normalized B-score (activity score, 25-100; higher = stronger inhibition) at 10 µM; 310,000 tested, 1.2% active; AID 588511;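 active = ratio plate-corrected score three or more library SD toward inhibition, starting fluorescence score within five deviations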;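 also: score derived from kinetic fluorescence span divided by baseline fluorescence per well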
# ANO1 activ – activates or potentiates the mouse TMEM16A chloride channel. 340,000 tested, 0.3% active. AID 623877. Q8BHY3. B-score at 10 µM. HEK293 TMEM16A/YFP-H148Q/I152L, iodide quench fluorescence; hits give low values;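 active = fluorescence-ratio B-score plate-corrected deviation score at least 3 library SD below zero, with starting fluorescence score within 5 deviations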;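 also: channel opened by trigger with iodide after compound preincubation; score built on the fluorescence ratio of max minus min over baseline; more negative score means more quench and so TMEM16A activation or potentiation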
# IMP-1 inh – inhibitors of Pseudomonas aeruginosa IMP-1 metallo-beta-lactamase. purified IMP-1, nitrocefin hydrolysis, epi-absorbance fluorescence. inhibition, % at 5.6 µM. 290,000 tested, 0.45% active. AID 1556;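 active = inhibition above the mean plus 3 SD of all compounds in the same screening run, cut at about 4.5% in these data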;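 also: 0% = IMP-1 with DMSO and 100% = DMSO wells lacking enzyme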
#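 Assay system: purified recombinant IMP-1 beta-lactamase. Input: IMP-1 0.2 nM before substrate addition. Buffer or medium: Zinc- and detergent-supplemented HEPES buffer, pH 7.1. Schedule: 25 °C, 15 min preincubation, 25 min reaction. Signal: Epi-absorbance fluorescence, 480 nm excitation, 530 nm emission. Evaluation: percent inhibition from optical density relative to buffer-blank wells.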
# CHT act confirm – confirmation of human choline transporter (CHT) activators; shares compounds with CHT PAM; CHT-expressing cells, membrane potential dye fluorescence (FDSS); % of choline EC20–EC90 response window; HEK293 expressing CHT LV-AA mutant; choline added at its EC20; activation, % at 10 µM; 2,500 tested, 91% active; AID 504833;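 active = primary screen active, with duplicate mean activation above negative control mean plus 3 SD, cut at about 11% in these data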
# HEK293 MP dye – activity in parental HEK293 cells lacking CHT. 2,500 tested, 62% active. membrane potential dye fluorescence (FDSS); measured after EC20 choline addition. ratio readout change at 10 µM, hits read low. shares compounds with CHT PAM. AID 623908;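 active = duplicate-averaged ratio beyond 3 SD from buffer wells, up or down, though filed actives are nearly all decreases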
# Starred values were filed as active, the others as inactive; i = inactive; nt = no result given; ! = a repeat was not active.
SMILES,CHT inh,CHT PAM,VIM-2 inhibitor,ANO1 block,ANO1 activ,IMP-1 inh,CHT act confirm,HEK293 MP dye
CCOc1ccccc1C(=O)Nc1cc2c(cc1N1CCCC1)n(CC)c(=O)n2CC,i,i,-0.8,i,i,0.1,50.6*,i
Cc1cccc(C)c1OCC(=O)Nc1cccc(-c2nnc(-c3ccccc3)o2)c1,i,i,-3.8,i,i,-2.4,29.3*,i
Fc1ccc(C(CCNCc2ccccn2)c2ccc(Cl)cc2)cc1 (configuration not stated),i,i,-5.2,i,i,-3.6,16.4*,i
CCCCC[n+]1cccc2c3ccccc3ccc21,i,7.54*,6.2,i,i,1.6,46.8*,-74.2*
Cc1ccc(C(=O)CNc2ccc(C)c(Cl)c2)cc1,i,i,-1.0,i,i,-3.7,nt,nt
COc1ccc(/C=C2\Oc3cc(OCC(N)=O)ccc3C2=O)cc1OC,i,6.24*,1.8,i,i,-1.6,46.0*,-37.3*
COc1cc2nc(N3CCN(C(=O)c4ccco4)CC3)nc(N)c2cc1OC,i,6.49*!,-0.1,i,i,-2.2,36.6*,-26.5*
O=c1cc(CSc2nc3ccccc3[nH]2)c2ccccc2[nH]1,i,i,-0.6,i,i,-2.5,nt,nt
Cc1cccc2c(=O)cc(C)n(CC(=O)N3CCOCC3)c12,i,10.5*,0.9,i,i,1.2,47.1*,i
CC/C(=C/c1sc2ccccc2[n+]1CC)SC,i,6.48*,-1.0,i,i,-2.1,50.5*,i
CCN1CCN(c2nc3c(C)cccn3c(=O)c2/C=C(\C#N)C(=O)NC)CC1,i,9.07*,7.5,i,i,-1.4,46.9*,-44.9*
COC(=O)COc1ccc(-c2ccccc2)cc1C=O,i,20.1*,0.8,i,i,-0.3,5.6,i
CN1CCN(CCCNC(=O)c2cn(C)c3ccc(S(=O)(=O)N(C)C)cc3c2=O)CC1,i,6.87*,2.6,i,i,-5.8,41.3*,-22.7*
COCCNc1c2c(nc3ccccc13)CCC2,i,i,0.6,i,i,-2.0,44.3*,-39.5*
CCOC(=O)C1(CC2CCCCO2)CCN(Cc2cc(F)ccc2-n2cccn2)CC1 (configuration not stated),i,9.41*,-3.2,i,i,-2.0,49.1*,i
CCCC[n+]1c(C)sc2ccc(C)cc21,i,i,-4.2,i,i,-1.9,nt,nt
CC1CN(C2=Nc3cccc4cccc2c34)CC(C)O1 (configuration not stated),i,i,0.9,i,i,0.2,57.6*,-56.4*
CCCCCCCCCc1nc2sc3c(c2c(=O)n1NC(=O)c1ccc([N+](=O)[O-])cc1)CC(C)(C)OC3,i,i,-0.1,i,i,-1.5,nt,nt
CCOC(=O)C1CCCN(C(=O)CCCn2nnnc2CN2CCC(C)CC2)C1 (configuration not stated),i,i,3.0,i,i,1.4,nt,nt
Clc1ccccc1-c1nn2c(-c3ccccn3)nnc2s1,i,i,4.4,i,i,-3.1,42.9*,-37.9*
CCOC(=O)c1cnc2ccc(Cl)cc2c1NCCN(C)C,i,i,-2.5,i,i,-4.7,26.8*,-39.3*
O=[N+]([O-])c1cc([N+](=O)[O-])c(Oc2cc(Cl)ccc2Cl)cc1NC1CCCCCCC1,i,i,0.6,i,i,-0.9,nt,nt
O=C(CNC(=O)c1ccc(Cl)cc1)OCCCOC(=O)CNC(=O)c1ccc(Cl)cc1,i,i,1.5,i,i,0.1,nt,nt
CN1CCN(Cc2nc3ccccc3c(=O)n2Cc2nc(-c3ccccc3F)cs2)CC1,i,8.2*,-2.6,i,i,-1.4,29.6*,i
CCOC(=O)c1c(NC(=O)COc2cccc3c2CCN(C)C3=O)sc2c1CCC2,i,i,0.5,i,i,-2.9,25.2*,i
SMILES,CHT inh,CHT PAM,VIM-2 inhibitor,ANO1 block,ANO1 activ,IMP-1 inh,CHT act confirm,HEK293 MP dye
COc1ccc(NC(=O)CNC(=O)C2CCCCC2)cc1OC,nt,nt,nt,nt,i,nt,nt,nt
COc1cc(NC(=O)CN2C(=O)CSc3ccc(S(=O)(=O)N4CCCC4)cc32)cc(OC)c1,i,i,-0.9,i,i,-3.1,nt,nt
CC(C)CN1CCN(Cc2cccn2-c2ccc(Cl)cn2)CC1CCO (configuration not stated),i,i,-3.2,i,i,-2.4,54.0*,i
O=C(Nc1nccs1)c1ccc(COc2c(F)c(F)cc(F)c2F)cc1,i,i,-0.8,i,i,-1.1,nt,nt
Cc1ccc(S(=O)(=O)N2CCN(c3ccnc4cc(Cl)ccc34)CC2)cc1C,i,i,-0.6,i,i,-1.7,nt,nt
Cc1ccc(C(C)C)c(OCC(=O)Nc2ccc(N3CCOCC3)cc2N2CCOCC2)c1,nt,nt,nt,nt,i,nt,nt,nt
CCCCNC(=S)NC(=O)c1ccc([N+](=O)[O-])cc1,i,i,-1.3,i,i,-1.2,nt,nt
CC(C)C(=NO)c1ccccc1,nt,nt,nt,nt,i,nt,nt,nt
CC(c1ccccc1)n1c(-c2ccc(Cl)cc2)n[nH]c1=S (configuration not stated),i,i,-2.1,i,i,-2.4,nt,nt
CN1C[C@@H]2[C@@H]3C(=O)N(Cc4ccccc4)C(=O)[C@@H]3[C@](Cc3ccccc3)(C1=O)N2C(=O)c1ccc(Cl)cc1,nt,nt,nt,nt,i,nt,nt,nt
CCCC1OC(c2ccco2)OCC1CC (configuration not stated),nt,nt,nt,nt,i,nt,nt,nt
CC(C)Cn1c(N)c(C(=O)COC(=O)CCc2nc3ccccc3c(=O)[nH]2)c(=O)n(C)c1=O,nt,nt,nt,nt,i,nt,nt,nt
Cc1ccc(CNC(=O)c2ccc(CNc3c(N4CCCC4)c(=O)c3=O)cc2)cc1,i,i,-2.7,i,i,-1.9,nt,nt
c1cncc(-c2nc(NCC3CCCO3)c3ccccc3n2)c1 (configuration not stated),i,i,0.4,i,i,0.1,21.6*,-33.3*
CC(C)CCNC(=O)/C=C/c1ccc(Br)cc1,i,i,-3.3,i,i,-0.9,25.0*,i
